The values below come from ChEMBL document CHEMBL1150415 (J Med Chem, 2008).

For series [1], the system named is MC9. The experiment in a line: Inhibition of leukotrienes production in mouse MC9 cells. The format is functional, cell-based. The method, boiled down:
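Murine MC-9 mast cells stimulated through the IgE receptor to release arachidonic acid. Leukotriene production (5-LO pathway) was quantified.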

Series [2] concerns MC9. In words: Inhibition of LTB4 production in mouse MC9 cells. The format is functional, cell-based.
The nature of series [3]: Plasma clearance in Sprague-Dawley rat at 2 mg/kg, iv. The format is ADME, organism-based. Also on record: dose 2 mg/kg, route intravenous.
Another series deals with Blood. In words: Inhibition of TXB2 production in Sprague-Dawley rat whole blood. The format is functional, tissue-based. The method, boiled down: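 Rat whole blood stimulated with calcium ionophore A23187 at 5 µM, with thromboxane B2 measured. Each run gives the mean of triplicate assays, and values come from at least two runs.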
Series [4] can be described thus: Inhibition of cytosolic phospholipase A2alpha by GLU micelle assay. The method, boiled down:
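Micellar assay with 7-hydroxycoumarinyl-γ-linolenate (GLU) substrate, presenting inhibitor and substrate to the enzyme in high-lipid micelles. Each run gives the mean of duplicate assays, and values come from at least two runs.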

Series [5] in a line: Plasma concentration in adjuvant-induced arthritis Lewis rat model at 5 mg/kg, po after 4 hrs. Format: ADME, organism-based. The arrangement: dose 5 mg/kg, route oral.
In series [6] the test system is Rattus norvegicus. The experiment in a line: Inhibition of carrageenan-induced paw edema in Sprague-Dawley rat administered 2 hrs before carrageenan challenge at 25 mg/kg, po. The format is functional. On the technique in general: In the carrageenan paw model, swelling and tenderness develop within hours.
Series [7] concerns Rattus norvegicus. In words: Reduction in synovitis damage in Freund's adjuvant-induced arthritis Lewis rat model at 5 mg/kg, po for 11 days. Format: functional, organism-based. Also on record: dose 5 mg/kg. The method, boiled down: (§1)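 Arthritis was induced in Lewis rats by intradermal complete Freund's adjuvant at the base of the tail. Oral treatment began on day 8, when mean clinical joint scores were 12, and continued for 11 days. Tarsal joints were taken at necropsy and lesions were scored histologically in blinded fashion.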

For series [8], the system named is MC9. In words: Inhibition of PGF2alpha production in mouse MC9 cells. The format is functional, cell-based.
A short description of series [9]: Plasma concentration in adjuvant-induced arthritis Lewis rat model at 5 mg/kg, po after 16 hrs. Format: ADME, organism-based. Also on record: dose 5 mg/kg, route oral.
The subject of series [10] is MC9. The experiment in a line: Inhibition of PGF2apha production in arachidonic acid-stimulated mouse MC9 cells. The format is functional, cell-based.
The test system of series [11] is Rattus norvegicus. In words: Reduction in cartilage damage in Freund's adjuvant-induced arthritis Lewis rat model at 5 mg/kg, po for 11 days. The arrangement: dose 5 mg/kg. The format is functional, organism-based. The method, boiled down: as §1
The subject of series [12] is Rattus norvegicus. In words: Inhibition of PGE2 production in carrageenan-stimulated rat air pouch model at 2 mg/kg, ip after 6 hrs. The note with it: route intraperitoneal. The format is functional. The method, boiled down:
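Rats given an intraperitoneal dose. Carrageenan was injected into a preformed air pouch, contents were collected 6 h later, and PGE2 was quantified.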

Series [13] deals with Rattus norvegicus. The experiment in a line: Inhibition of carrageenan-induced paw edema in Sprague-Dawley rat administered 2 hrs before carrageenan challenge at 10 mg/kg, po. As to conditions: read-out: INH.

Molecules are shown by their SMILES. Activity calls are given as the source filed them. The calls are words filed in the database; no cut-off is given here.

Regarding `CC(c1cc2ccccc2s1)N(O)C(N)=O` (stereo unspecified) [ZILEUTON], in the series on MC9 [1], the outcome was Active. The midpoint of inhibition in the series on MC9 [2], the IC50, lay at 550 nM.

For `Cc1cccc(C)c1CS(=O)(=O)NCCc1c(CCOc2ccc(C(=O)O)cc2)c2cc(Cl)ccc2n1C(c1ccccc1)c1ccccc1`, in series [3], the clearance (usually the volume of plasma or blood freed of the substance per unit of time) was 13 mL/min/kg. Further, the IC50 (in the series with Blood; in series [4]) was 30 nM in each case.

Consider `Cc1ccc(-c2cc(C(F)(F)F)nn2-c2ccc(S(N)(=O)=O)cc2)cc1` [CELECOXIB], for which, in [5], the concentration at 4 h was 1130 ng/mL. In addition, the inhibition in vivo at 25 mg/kg in the series on Rattus norvegicus [6] turned out to be 37%. The result in the series on Rattus norvegicus [7] and with Rattus norvegicus [11] was Active. Further, the IC50 (commonly the concentration at which inhibition is half-maximal) in the series with MC9 [8] stood at 400 nM; in the series on MC9 [10], 300 nM. For the same molecule, the concentration at 16 h in [9] was found to be 129 ng/mL. The molecule also had an inhibition in vivo at 2 mg/kg in the series with Rattus norvegicus [12] of 90%.

Turning to `COc1ccc2cc([C@H](C)C(=O)O)ccc2c1` [NAPROXEN], the values for the half-inhibitory concentration (IC50) with MC9 [8] and in the series on MC9 [10] were 200 nM and 330 nM, respectively. For the same molecule, in the series on Rattus norvegicus [13], the inhibition in vivo at 10 mg/kg was determined as 50%.
